Measurements from ChEMBL document CHEMBL3351657, “γ-Hydroxyethyl piperidine iminosugar and N-alkylated derivatives: a study of their activity as glycosidase inhibitors and as immunosuppressive agents” (Bioorg Med Chem, 2014).

Tests used:
[1] = Inhibition of alpha-glucosidase (unknown origin) using p-nitrophenyl-alpha-D-glucopyranoside substrate incubated for 10 mins by UV spectrophotometry
Procedure, shortened: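 α-Glucosidase (0.1 unit/ml) preincubated with compound 1 h at 37 °C. Reaction started with 10 mM p-nitrophenyl substrate in 100 mM phosphate buffer pH 6.8, run 10 min at 37 °C, and stopped with 0.1 M Na₂CO₃.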

Jurkat = assay: Cytotoxicity against human Jurkat cells assessed as cell viability after 3 hrs by WST1 assay; format: functional, cell-based; settings: 48 h, in the assay text read “after 48 hrs” for “after 3 hrs”
Procedure, shortened: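 Jurkat cells in exponential growth seeded at 50 × 10³ per 200 µl complete medium, with compound dilution added (20 µl) and incubated 48 h at 37 °C, 5% CO₂. Untreated cells set maximum viability and 1% Triton X-100 (last 15 min) set minimum. After a further 3 h at 37 °C, optical density read at 450 nm.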

[2] = molecular target: alpha-mannosidase (Canavalia ensiformis); assay: Inhibition of jack bean alpha-mannosidase using p-nitrophenyl-alpha-D-mannopyranoside substrate incubated for 10 mins by UV spectrophotometry
B cell = assay: Immunosuppressive activity in CPG oligonucleotide-induced human B cells assessed as inhibition of IgG production by immune assay; format: functional, cell-based
Procedure, shortened: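 Human B cells stimulated with CpG oligonucleotide and cultured with compound for 7 days at 37 °C, 5% CO₂. IgG concentration in supernatants then measured by immunoassay.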

PBMC = assay: Immunosuppressive activity in human PBMC assessed as inhibition of cell proliferation using (methyl-3H)thymidine by mixed lymphocyte reaction assay; format: functional, cell-based
Procedure, shortened: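 PBMCs at 1.2 × 10⁶ cells/ml in RPMI-1640 with 10% heat-inactivated FCS and antibiotics. 100 µl of each cell suspension mixed with 20 µl diluted compound and cultured 6 days at 37 °C, 5% CO₂. 1 µCi (methyl-³H)thymidine per well added for the last 18 h. Cells harvested on glass filters and cpm counted by liquid scintillation.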

[3] = Inhibition of alpha-galactosidase (unknown origin) using p-nitrophenyl-alpha-D-galactopyranoside substrate incubated for 10 mins by UV spectrophotometry
Procedure, shortened: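 α-Galactosidase (0.1 unit/ml) preincubated with compound 1 h at 37 °C. Substrate added in 200 mM sodium acetate buffer, reaction run 10 min at 37 °C, and stopped with 200 mM borate buffer pH 9.8.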

Structure (SMILES) | IC50 ([1]; read-out: IC50) | IC50 (Jurkat) | IC50 [2] | IC50 (B cell) | IC50 (PBMC) | IC50 [3] | IC50 ([3]; read-out: IC50) | IC50 [1]
OCCC1(O)[C@H](O)CNC[C@@H]1O (stereo partly specified) | 418 µM | > 10 µM | 1830 µM | > 50 µM | > 10 µM | Not Active |  | 
CCCCN1C[C@@H](O)C(O)(CCO)[C@@H](O)C1 (stereo partly specified) | 360 µM | > 10 µM | 252 µM | > 50 µM | > 10 µM |  | 167 µM | 
CCCCCCN1C[C@@H](O)C(O)(CCO)[C@@H](O)C1 (stereo partly specified) |  | > 10 µM | 183 µM | > 50 µM | > 10 µM |  | 315 µM | Not Active
CCCCCCCCN1C[C@@H](O)C(O)(CCO)[C@@H](O)C1 (stereo partly specified) |  | > 10 µM |  | > 50 µM | > 10 µM | Not Active |  | Not Active
CCCCCCCCCCN1C[C@@H](O)C(O)(CCO)[C@@H](O)C1 (stereo partly specified) |  | > 10 µM |  | 15 µM | > 10 µM | Not Active |  | Not Active
OCCN1C[C@@H](O)C(O)(CCO)[C@@H](O)C1 (stereo partly specified) | 252 µM | > 10 µM | 873 µM | > 50 µM | > 10 µM | Not Active |  | 
OCCN1C[C@H](O)[C@@H](O)[C@H](O)[C@H]1CO [MIGLITOL] | 171 µM |  |  |  |  |  | 1850 µM | 
